# How the values were obtained:
# [1] = Urine drug recovery, renal clearance and estimate of oral bioavailability; type: in vivo, human; conditions: Cohort D, 24-h urine; for CL renal: both, human, urine and plasma, oral, 265 mg, CLr, mean ± SD
# Method in brief: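 Cohort D: 265 mg immediate-release tablet in the fed state (meal 30 min pre-dose), once on day 1, twice daily days 2–6, once on day 7. Urine was collected over 24 h on days 1 and 7 and assayed by LC-MS (LLOQ 30 ng/mL ALZ-801, 100 ng/mL tramiprosate). Renal clearance was calculated as Ae divided by plasma AUC24.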
# [2] = Phase I multiple ascending dose study of ALZ-801 capsule and tablet; type: in vivo, human; conditions: plasma; for half-life: t ½
# [3] = Single-dose ALZ-801 immediate-release tablet PK and food effect study; type: in vivo, human; conditions: human, plasma, oral
# [4] = Drug substance properties; type: physicochemical
# [5] = Safety and tolerability, tablet single ascending dose study; type: in vivo, human
# [6] = Regimen A: 171 mg tablet, fasted, n = 10
# [7] = Regimen B: 205 mg tablet, fasted, n = 11
# [8] = Regimen C: 205 mg tablet, fed, n = 12
smiles,measurement,setting,value
"CC(C)[C@H](N)C(=O)NCCCS(=O)(=O)O [ALZ-801, 3-(L-valyl) amino-1-propanesulfonic acid]",Mean Ae,"[1]; Day 1, ALZ-801 tablet 265 mg",22.5 mg
same,Mean Ae,"[1]; Day 7, ALZ-801 tablet 265 mg",24.1 mg
same,CL renal,"[1]; Day 1, ALZ-801 tablet 265 mg",36.4 ± 10.7 mL/min
same,CL renal,"[1]; Day 7, ALZ-801 tablet 265 mg",35.9 ± 19.9 mL/min
same,Tmax,"[2]; both, human, oral, 256.5 mg, T max, ALZ-801 capsule 171 and 256.5 mg, day 1, fasted",0.5 h
same,Tmax,"[2]; both, human, oral, 256.5 mg, Tmax, Cohort C, capsule, fed, 256.5 mg QD, Day 1, median (range)",~1 h
same,half-life,"[2]; both, human, oral, 256.5 mg, ALZ-801 capsule 171 and 256.5 mg, day 1, fasted",~1 h
same,AUC,"[2]; both, human, oral, 265 mg, AUC12, plasma, Day 1, fed, ALZ-801 tablet 265 mg (Cohort D), mean ± SD",10300 ng·h/mL
same,AUC,"[2]; both, human, oral, 265 mg, AUC12, plasma, Day 7, fed, ALZ-801 tablet 265 mg twice daily (Cohort D), mean ± SD",11200 ng·h/mL
same,AUC,"[2]; both, human, oral, 265 mg, AUC24, plasma, Day 1, fed, ALZ-801 tablet 265 mg (Cohort D), mean ± SD",10300 ng·h/mL
same,AUC,"[2]; both, human, oral, 265 mg, AUC24, plasma, Day 7, fed, ALZ-801 tablet 265 mg twice daily (Cohort D), mean ± SD",11200 ng·h/mL
same,Cmax,"[2]; both, human, oral, 265 mg, C max, Day 1, fed, ALZ-801 tablet 265 mg (Cohort D), mean ± SD",4960 ± 2650 ng/mL
same,Tmax,"[2]; both, human, oral, 265 mg, T max, Day 1, fed, ALZ-801 tablet 265 mg (Cohort D), mean ± SD",2.45 ± 0.848 h
same,Tmax,"[2]; both, human, oral, 265 mg, T max, Day 7, fed, ALZ-801 tablet 265 mg twice daily (Cohort D), mean ± SD",2.11 ± 0.553 h
same,half-life,"[2]; both, human, oral, 265 mg, Day 1, fed, ALZ-801 tablet 265 mg (Cohort D), mean ± SD",1.05 ± 0.16 h
same,half-life,"[2]; both, human, oral, 265 mg, Day 7, fed, ALZ-801 tablet 265 mg twice daily (Cohort D), mean ± SD",1.11 ± 0.263 h
same,Tmax,"[2]; both, human, oral, 340 mg, T max, day 14, dosing in the fasted state",~0.5 h
same,half-life,"[2]; both, human, oral, irrespective of dosing regimen and day",~1 h
same,lower C max in fed than fasted state,"[2]; 256.5 mg ALZ-801 capsules, day 1",25%
same,lower C max for 265 mg tablet than 256.5 mg capsule,"[2]; fed state, day 1",22%
same,lower C max in fed than fasted state,"[2]; repeated 256.5 mg ALZ-801 capsules, day 7",30%
same,half-life,[3],< 1 h
same,Tmax,[3]; 171 mg,1 h
same,Tmax,[3]; 205 mg,0.5 h
same,pKa,[4],7.69
same,solubility,[4]; water,> 200 mg/mL
same,Chills,[5]; [6],0
same,Flatulence,[5]; [6],0
same,Flushing,[5]; [6],0
same,Gastrointestinal disorders,[5]; [6],4
same,General disorders and administration site conditions,[5]; [6],0
same,Headache,[5]; [6],0
same,Nausea,[5]; [6],4
same,Nervous system disorders,[5]; [6],0
same,Somnolence,[5]; [6],0
same,Subjects reporting AEs,[5]; [6],4
same,Vascular disorders,[5]; [6],0
same,Vomiting,[5]; [6],1
same,Chills,[5]; [7],0
same,Flatulence,[5]; [7],0
same,Flushing,[5]; [7],0
same,Gastrointestinal disorders,[5]; [7],4
same,General disorders and administration site conditions,[5]; [7],0
same,Headache,[5]; [7],0
same,Nausea,[5]; [7],4
same,Nervous system disorders,[5]; [7],0
same,Somnolence,[5]; [7],0
same,Subjects reporting AEs,[5]; [7],4
same,Vascular disorders,[5]; [7],0
same,Vomiting,[5]; [7],1
same,Chills,[5]; [8],0
same,Flatulence,[5]; [8],0
same,Flushing,[5]; [8],0
same,Gastrointestinal disorders,[5]; [8],0
same,General disorders and administration site conditions,[5]; [8],0
same,Headache,[5]; [8],0
same,Nausea,[5]; [8],0
same,Nervous system disorders,[5]; [8],0
same,Somnolence,[5]; [8],0
same,Subjects reporting AEs,[5]; [8],0
same,Vascular disorders,[5]; [8],0
same,Vomiting,[5]; [8],0
same,Subjects reporting AEs,"[5]; Regimen D: 342 mg (2 × 171 mg tablets), fed, n = 12",3
same,Chills,"[5]; Regimen D: 342 mg, fed, n = 12",0
same,Flatulence,"[5]; Regimen D: 342 mg, fed, n = 12",0
same,Flushing,"[5]; Regimen D: 342 mg, fed, n = 12",0
same,Gastrointestinal disorders,"[5]; Regimen D: 342 mg, fed, n = 12",3
same,General disorders and administration site conditions,"[5]; Regimen D: 342 mg, fed, n = 12",0
same,Headache,"[5]; Regimen D: 342 mg, fed, n = 12",0
same,Nausea,"[5]; Regimen D: 342 mg, fed, n = 12",3
same,Nervous system disorders,"[5]; Regimen D: 342 mg, fed, n = 12",0
same,Somnolence,"[5]; Regimen D: 342 mg, fed, n = 12",0
same,Vascular disorders,"[5]; Regimen D: 342 mg, fed, n = 12",0
same,Vomiting,"[5]; Regimen D: 342 mg, fed, n = 12",0
same,onset of nausea,[5]; following fasted dosing,0.5 to 1 h
same,onset of nausea,[5]; following fed dosing,1.5 to 2.5 h
same,tolerability,[5]; tablet SAD study (Study 3),well tolerated

# Reference: publication PMC5814546 (Clinical Pharmacokinetics, 2017)
